Measurements taken from ChEMBL document CHEMBL1123670, “Inhibitors of cyclic AMP phosphodiesterase. 2. Structural variations of N-cyclohexyl-N-methyl-4-[(1,2,3,5-tetrahydro- 2-oxoimidazo[2,1-b]quinazolin-7-yl)-oxy]butyramide (RS-82856)” (J Med Chem, 1987).

What was measured:
[1] = organism: Homo sapiens; experiment: Ratio of IC50 of inhibition of platelet aggregation to IC50 of inhibition of platelet PDE (Efficacy index); type: functional
How it was run: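 Efficacy index is the IC50 for inhibition of ADP-induced platelet aggregation divided by the IC50 for human platelet PDE inhibition. Both IC50s come from graphical dose-response curves (five concentrations, triplicate).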

[2] = Inhibition of ADP-induced platelet aggregation; type: functional
How it was run: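 ADP-induced platelet aggregation. Read-out is the rate of change in percentage transmission of the primary aggregation phase after 5 min incubation. Each agent tested at five concentrations in triplicate, with experiments repeated at least twice using platelets from different donors. IC50 (μM) determined graphically.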

[3] = target: Phosphodiesterase; PDE3 & PDE4 (Homo sapiens) (UniProt P27815+Q14432+Q08499+Q07343+Q13370+Q08493); experiment: In vivo inhibition of cyclic AMP phosphodiesterase from dog heart
How it was run: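 Cyclic AMP phosphodiesterase prepared from human platelets (IC50, nM) or from rat or dog heart tissue (IC25, nM). Each agent tested at five inhibitor concentrations in triplicate. IC50/IC25 read graphically from the dose-response curve.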

[4] = target: Phosphodiesterase 3 (Homo sapiens, UniProt Q14432+Q13370); experiment: In vitro inhibition of cyclic AMP phosphodiesterase from human platelets
[5] = Canis lupus familiaris; in the assay text read “In vitro” for “In vivo”; target entry is the homologue from another species
[6] = Canis lupus familiaris; target entry is the homologue from another species; in the assay text read “In vitro” for “In vivo”

SMILES	Ratio [1]	IC50 [2]	IC25 [3, 5]	IC50 [4]	IC25 [3, 6]
O=C1CN2Cc3cc(OCCCC(=O)N(CCCCCO)C4CCCCC4)ccc3N=C2N1	551	2700 nM	2.3 nM	4.9 nM	
O=C1CN2Cc3cc(OCCCC(=O)NC4CCCCC4)ccc3N=C2N1	139	10000 nM	180 nM	72 nM	
CN(C(=O)CCCOc1ccc2c(c1)CN1C(=O)C(=O)NC1=N2)C1CCCCC1	34	150000 nM	1700 nM	4400 nM	
CC[C@@H]1C(=O)NC2=Nc3ccc(OCCCC(=O)N(C)C4CCCCC4)cc3CN21	15	5600 nM	620 nM	370 nM	
CCN(C(=O)CCCOc1ccc2c(c1)CN1CC(=O)NC1=N2)C1CCCCC1	120	180 nM		1.5 nM	5.2 nM
C[C@@H]1C(=O)NC2=Nc3ccc(OCCCC(=O)N(C)C4CCCCC4)cc3CN21	66	360 nM		5.4 nM	27 nM
C=c1c(=O)[nH]c2n1Cc1cc(OCCCC(=O)N(C)C3CCCCC3)ccc1N=2	55.5	150 nM	45 nM	2.7 nM	
COC(=O)CN(C(=O)CCCOc1ccc2c(c1)CN1CC(=O)NC1=N2)C1CCCCC1	350	700 nM		2 nM	10 nM
CC(O)[C@H]1C(=O)NC2=Nc3ccc(OCCCC(=O)N(C)C4CCCCC4)cc3CN21 (some centres undefined)	22	22000 nM		1000 nM	1700 nM
O=C1CN2Cc3cc(OCCCC(=O)N(CCn4ccnc4)C4CCCCC4)ccc3N=C2N1	642	3600 nM	7 nM	5.6 nM	
CN(C)C(=O)CCCOc1ccc2c(c1)CN1CC(=O)NC1=N2	75	90000 nM		1200 nM	
COCCN(C(=O)CCCOc1ccc2c(c1)CN1CC(=O)NC1=N2)C1CCCCC1	81	105 nM	< 10 nM	1.3 nM	
CC1c2cc(OCCCC(=O)N(C)C3CCCCC3)ccc2NC2=NC(=O)CN21 (centres undefined)	22	130 nM	14 nM	5.9 nM	
O=C1CN2Cc3cc(OCCCc4nnnn4C4CCCCC4)ccc3N=C2N1	222	1000 nM	18 nM	4.5 nM	
CN(C(=O)CCCOc1ccc2c(c1)CN1C(=N2)NC(=O)[C@H]1CO)C1CCCCC1	373	6900 nM		18.5 nM	72 nM
CN(C(=O)CCCOc1ccc2c(c1)CN1C(=N2)NC(=O)C1(C)C)C1CCCCC1	9	4300 nM	2400 nM	470 nM	
CN(C(=O)NCCOc1ccc2c(c1)CN1CC(=O)NC1=N2)C1CCCCC1	506	8600 nM	780 nM	17 nM	
CN(C(=O)CCCOc1ccc2c(c1)CN1CC(=O)NC1=N2)C1CCCCCCC1	86	190 nM	1.6 nM	2.2 nM	
CN(C(=O)CCCOc1ccc2c(c1)CN1CC(=O)NC1=N2)C1CCCC1	30	1450 nM		48 nM	25 nM
CN(C(=O)CCCOc1ccc2c(c1)CN1C(=N2)NC(=O)[C@@H]1CO)C1CCCCC1	563	15500 nM	90 nM	27.5 nM	

SMILES	Ratio [1]	IC50 [2]	IC25 [3, 5]	IC50 [4]	IC25 [3, 6]
CN(C(=O)OCCOc1ccc2c(c1)CN1CC(=O)NC1=N2)C1CCCCC1	115	1500 nM	58 nM	13 nM	
CC[C@H]1C(=O)NC2=Nc3ccc(OCCCC(=O)N(C)C4CCCCC4)cc3CN21	14	8200 nM		580 nM	450 nM
CN(C(=O)CCCOc1ccc2c(c1)NC1=NC(=O)CN1C2)C1CCCCC1	173	26000 nM		150 nM	64 nM
NC(=O)CN(C(=O)CCCOc1ccc2c(c1)CN1CC(=O)NC1=N2)C1CCCCC1	1818	20000 nM		11 nM	100 nM
CN(C(=O)CCCCc1ccc2c(c1)CN1CC(=O)NC1=N2)C1CCCCC1	33	6600 nM	220 nM	200 nM	
CN(C(=O)CCCS(=O)(=O)c1ccc2c(c1)CN1CC(=O)NC1=N2)C1CCCCC1	19	58000 nM		3100 nM	6600 nM
O=C1CN2Cc3cc(OCCCC(=O)N(CCCCCCO)C4CCCCC4)ccc3N=C2N1	1111	4000 nM		3.6 nM	2 nM
O=C1CN2Cc3cc(OCCCC(=O)N(CCCO)C4CCCCC4)ccc3N=C2N1	283	1700 nM	17 nM	6 nM	
CN(C(=O)CCCOc1ccc2c(c1)CN1CC(=O)NC1=N2)C1CCCCCC1	250	250 nM		1 nM	4.2 nM
NC(=O)CCCOc1ccc2c(c1)CN1CC(=O)NC1=N2	68	47000 nM		690 nM	380 nM
CN(C(=O)CCCOc1ccc2c(c1)CN1CCC(=O)NC1=N2)C1CCCCC1	14.6	1900 nM		130 nM	100 nM
O=C1CN2Cc3cc(OCCCC(=O)N(CCN4CCOCC4)C4CCCCC4)ccc3N=C2N1	243	1000 nM		4.1 nM	32 nM
CN(C(=O)CCCSc1ccc2c(c1)CN1CC(=O)NC1=N2)C1CCCCC1	178	25000 nM	260 nM	140 nM	
CN(C(=O)CCCOc1ccc2c(c1Cl)CN1CC(=O)NC1=N2)C1CCCCC1	79	1100 nM		14 nM	100 nM
O=C1CN2Cc3cc(OCCCC(=O)OC4CCCCC4)ccc3N=C2N1	168	3400 nM	43 nM	18 nM	
CCOC(=O)CCCOc1ccc2c(c1)CN1CC(=O)NC1=N2	6.7	1600 nM		240 nM	440 nM
O=C1CN2Cc3cc(OCCCC(=O)N(CCCCO)C4CCCCC4)ccc3N=C2N1	625	4000 nM		6.4 nM	7.2 nM
CN(C(=O)CCCOc1cccc2c1CN1CC(=O)NC1=N2)C1CCCCC1	30	60000 nM	1500 nM	2000 nM	
C[C@H]1C(=O)NC2=Nc3ccc(OCCCC(=O)N(C)C4CCCCC4)cc3CN21	18	470 nM		26 nM	78 nM
CN(C(=O)CCCOc1ccc2c(c1)CN1C(=O)CNC1=N2)C1CCCCC1	8	120000 nM	1600 nM	15000 nM	
